The list is not random: actives were taken first. Their share in the collection is about 0.3%.
Ab BasE inh: blocks the Acinetobacter baumannii siderophore enzyme BasE; purified BasE, fluorescence polarization binding displacement; inhibition, % (concentration not given with the values); 0.1% of 84,000 active; AID 485350; in the data active = inhibition above about 25%, passing the limit was not always enough
KSHV LANA nucl: inhibitors of KSHV LANA binding to nucleosomes | FITC-LANA1-23 / chicken nucleosome fluorescence polarization; stronger effect = lower value | AID 720717 | 0.3% of 51,000 active | z-score (concentration not given with the values);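 active = both repeat wells score below -2 in polarization z-score versus plate sample wells, excluding overly bright wells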
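Test system: purified chicken nucleosomes with FITC-labelled LANA N-terminal peptide (1-23); Input: 240 nM purified chicken nucleosomes (480 nM peptide binding sites), final; Medium: TEN-BT buffer, pH 7.5; Timing: 10–45 min, room temperature; Technique: fluorescence polarization, 480 nm excitation, 535 nm parallel and perpendicular emission; Replication: duplicates.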
Hits are given with their value; i = inactive; nt = not tested or not shown.

SMILES	Ab BasE inh	KSHV LANA nucl
CCOc1ccc(OCCNCc2cn(CCC#N)nc2-c2ccccc2)cc1	i	nt
COc1ccc(C2CC(=O)N3C(=C2C#N)SCC3(O)c2ccccc2)cc1 (stereo not drawn)	i	i
COc1ccc(CNCc2cccs2)cc1Cn1ccnc1	i	i
COC(=O)CC1SC(=O)NC1=S (stereo not drawn)	i	-5.2
Cc1ccc(Cc2cnc(I)c(O)c2)cc1	i	i
N#C/C(=C\c1ccc(-c2ccccc2)o1)c1ccccc1	i	i
O=C(Nc1cccc(-c2nn[nH]n2)c1)c1cccc(C(F)(F)F)c1	i	i
Cc1ccc(SCc2cc(=O)[nH]c(Nc3nc4ccccc4o3)n2)cc1	i	nt
Cc1ccnc(SCC(=O)c2ccc(Br)cc2)n1	44	i
CCCCSC1=C(C#N)C(=O)NC(CO)S1 (stereo not drawn)	i	i
CCNC(=S)N1CCN(S(=O)(=O)c2ccc(C)cc2)CC1	i	nt
CCCOc1ccc(C2C3CN(CC)CC=C3C(C#N)=C(N)C2(C#N)C#N)cc1OC (stereo not drawn)	i	i
CCS(=O)(=O)c1ccc2oc(SCc3nc4ccccc4s3)nc2c1	i	nt
Cc1cc(NCCNc2ccccc2)c2ccc3ccccc3c2n1	i	nt
CC(C)N(C(=O)Cn1c(=O)n(-c2ccc(F)cc2)c(=O)c2oc3ccccc3c21)C(C)C	i	i
Cc1ccc2c(c1)c1c(n2C)C(C#N)CCC1 (stereo not drawn)	i	i
COC(=O)c1cc(-c2ccc(C)cc2)no1	i	i
Cc1ccnc(SCC(=O)c2cccs2)n1	61	nt
O=C(O)c1cccn2nnnc12	i	-2.3
Cc1cc(C)nc(NS(=O)(=O)c2ccc(NC(=O)Cn3c(=O)oc4ccccc43)cc2)n1	i	i
CNc1cc(F)nc(F)n1	i	i
O=C1CCCc2c1n(CCN(Cc1ccccc1)Cc1ccccc1)c1ccc(Cl)cc21	i	nt
CCn1c(=O)cc(OCC(=O)O)c2ccccc21	i	i
C=CCn1c(=O)[nH]c2nc3cc(N=CN(C)C)ccc3nc2c1=O	i	-5.8
CC(C)(C)c1ccn(CC(=O)c2ccc(Cl)cc2)n1	nt	i
SMILES	Ab BasE inh	KSHV LANA nucl
CC(=O)O/N=C/c1c(Nc2ccc(C)cc2)nc2c(C)cccn2c1=O	i	i
CCCn1c(SCC(=O)Nc2ccccc2C(F)(F)F)nnc1-c1ccoc1C	i	i
Cn1nc(-c2ccccc2)ccc1=O	i	i
CCCCCCSc1s[nH]c(=O)c1C#N	85	i
CCNc1cc(NCC)c2noc3c2c1C(=O)c1ccccc1-3	i	i
S=C(NCCc1ccccc1)NNc1nc2ccccc2o1	i	nt
COc1cccc2c1C(=O)c1c(O)c3c(c(O)c1C2=O)C[C@@](O)(C(=O)CO)C[C@@H]3OC1C[C@H](N)[C@H](O)[C@H](C)O1 (stereo partly drawn)	nt	-7.5
CSc1scc2c1C(=O)CC(C)(C)C2	i	nt
COc1ccc(C2C(C(N)=O)C(=O)NC(O)(c3ccccc3)C2C#N)cc1 (stereo not drawn)	i	-2.3
N#Cc1ccccc1Cn1cc(C=C2C(=O)NC(=O)NC2=O)c2ccccc21	i	-3.6
CCOC(=O)c1c2ccc(O)cc2n2ccccc12	nt	-7
CCOC(=O)Cn1c(=O)oc2cc(S(=O)(=O)N3CCC(C)CC3)ccc21	i	i
Cc1cc(NCCN(C)C)c2ccccc2n1	i	-2.2
COc1ccc(-c2csc(-n3[nH]c(C)c(C(c4ccc(Cl)cc4)C(C#N)C(N)=O)c3=O)n2)cc1 (stereo not drawn)	35	i
Cc1ccc(C(=O)N(Cc2ccc3c(c2)OCO3)C2CCCC2)o1	i	nt
O=C(O)c1cc(-c2ccc(O)c(O)c2)nc2n[nH]c(-c3ccc(F)cc3)c12	41	i
Cc1cc(=O)[nH]c(SCC(=O)c2cccs2)n1	i	nt
N#C/C(=C\c1ccc(N2CCCC2)o1)c1ccccc1	i	-5.4
COc1ccc(-c2cc(C(=O)N3CCOCC3)c3c(-c4ccc(Cl)cc4)[nH]nc3n2)cc1	i	i
Cc1ccc2c(c1)c1c3c(nccn32)CCC1	i	-3.2
CCOC(=O)C1=C(Nc2ccc(OC)cc2)OCC1=O	i	-2.1
N=c1c2c(F)cccc2ncn1NC(=O)c1ccncc1	i	i
CCOC(=O)c1c(C)n(C)c2ccc(O)cc12	i	i
Cc1cc(C)c2oc(-c3cc(NC(=O)COc4ccccc4C)ccc3Cl)nc2c1	i	nt
CCCCn1cnc2cc(NCc3ccncc3)ccc21	i	i
SMILES	Ab BasE inh	KSHV LANA nucl
O=C(O)CSc1nnc2n1-c1ccc(Cl)cc1NN2	i	-5.6
O=C(O)C1=C(Nc2ccccc2)OCC1=O	i	nt
N#C/C(=C\c1ccco1)C(N)=S	i	nt
O=C(O)CCc1ccc(-c2ccc(F)cc2)n1CCC(=O)O	i	-2.1
Cc1cc(N)n2ncnc2n1	i	i
O=C(Oc1ccc(-c2nnco2)cc1)c1cn2ccccc2n1	i	nt
CC(=O)Oc1ccc2c(=O)c(-c3nc4ccccc4n3C)c(C)oc2c1	i	nt
O=C1Nc2ccccc2C1(C(F)(F)F)C(F)(F)F	i	i

Screens from PubChem BioAssay.
